From ChEMBL document CHEMBL1126595, “Studies directed toward the design of orally active renin inhibitors. 2. Development of the efficacious, bioavailable renin inhibitor (2S)-2-benzyl-3- [[(1-methylpiperazin-4-yl)sulfonyl]propionyl]-3-thiazol-4-yl-L-alanine amide of (2S,3R,4S)-2-amino-1-cyclohexyl-3,4-dihydroxy-6-methylheptane …” (J Med Chem, 1993)
In brackets after ≈: the same amount, converted by molar mass. Each block holds one molecule with its values, some of them ahead of it.

Experiments:
[1] = Bioavailability in the portal circulation after 10 minutes was determined after intraduodenal dose of 10 mg/kg in rat by HPLC method; assay type: ADME, organism-based; settings: plasma (portal circulation), read-out: Plasma level
Procedure, shortened: (§1)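 Screening model in anesthetized rats given 10 mg/kg intraduodenally. Formulation was ethanol stock with 110 mol % HCl, diluted with aqueous hydroxypropyl methylcellulose to 25% ethanol. Systemic and portal blood drawn at 10 and 30 min in the same animals. Drug level (ng/mL) measured by HPLC or renin inhibition assay. Mean ± SEM, n = 3 unless noted.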

[2] = Bioavailability in the portal circulation after 30 minutes was determined after intraduodenal dose of 10 mg/kg in rat by HPLC method; assay type: ADME, organism-based; settings: plasma (portal circulation), read-out: Plasma level; procedure, shortened: as §1
[3] = Bioavailability in the systemic circulation after 10 minutes was determined after intraduodenal dose of 10 mg/kg in rat by HPLC method; assay type: ADME, organism-based; settings: plasma (systemic circulation), read-out: Plasma level; procedure, shortened: as §1
[4] = Bioavailability in the systemic circulation after 30 minutes was determined after intraduodenal dose of 10 mg/kg in rat by HPLC method; assay type: ADME, organism-based; settings: plasma (systemic circulation), read-out: Plasma level; procedure, shortened: as §1
[5] = Partition coefficient in octanol/water phase at pH 7.4; assay type: physicochemical
Procedure, shortened: (§2)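 log P measured by octanol/water partition at pH 7.4.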

[6] = target: T1, Renin (Homo sapiens, UniProt P00797); experiment: Inhibitory concentration against human plasma renin at pH 7.4; assay type: cell-free
T1 sequence (P00797 whole entry): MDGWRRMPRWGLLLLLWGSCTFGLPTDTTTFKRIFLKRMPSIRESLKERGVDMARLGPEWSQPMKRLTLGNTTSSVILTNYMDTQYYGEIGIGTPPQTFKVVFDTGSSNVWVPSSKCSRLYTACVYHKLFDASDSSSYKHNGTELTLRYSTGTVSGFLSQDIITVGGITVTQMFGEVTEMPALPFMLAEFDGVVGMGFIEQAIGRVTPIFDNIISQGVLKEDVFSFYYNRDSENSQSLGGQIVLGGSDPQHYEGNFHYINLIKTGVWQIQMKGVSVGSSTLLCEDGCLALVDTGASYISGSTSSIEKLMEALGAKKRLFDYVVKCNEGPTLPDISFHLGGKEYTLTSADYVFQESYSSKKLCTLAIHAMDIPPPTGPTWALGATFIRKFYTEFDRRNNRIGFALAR

[7] = Integrated area under the plasma drug level-time curve was determined in portal circulation after intraduodenal dose of 10 mg/kg in monkey; assay type: ADME, organism-based; parameters: dose 10 mg/kg, route intraduodenal; settings: simiiformes
Procedure, shortened: (§3)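 Anesthetized, salt-depleted cynomolgus monkeys dosed intraduodenally at 10 mg/kg in HCl salt/ethanol–hydroxypropyl methylcellulose vehicle (25% ethanol). Systemic and portal plasma drug levels measured by renin inhibition assay. AUC in ng h/mL. Bioavailability compared against an iv dose of 0.3 mg/kg or 1.0 mg/kg, the latter taken from earlier work. Mean ± SEM.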

[8] = Integrated area under the plasma drug level-time curve was determined in systemic circulation after intraduodenal dose of 10 mg/kg in monkey; assay type: ADME, organism-based; parameters: dose 10 mg/kg, route intraduodenal; settings: simiiformes; procedure, shortened: as §3
[9] = Bioavailability was determined after intraduodenal dose of 10 mg/kg in monkey (compared to 0.3 mg/kg intravenous dose); assay type: ADME, organism-based; settings: simiiformes, in vivo, read-out: Bioavailabiility; procedure, shortened: as §3
[10] = Hypotension peak is percentage change from predose baseline pressure observed after intraduodenal dose of 10 mg/kg in monkey; assay type: ADME, organism-based; parameters: dose 10 mg/kg, route intraduodenal; settings: simiiformes, in vivo, other
Procedure, shortened: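 Anesthetized, salt-depleted cynomolgus monkeys given 10 mg/kg intraduodenally. Mean arterial pressure followed for up to 5 h. Peak fall expressed as % change from predose baseline. Difference from baseline significant if P < 0.05. Mean ± SEM.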

[11] = Peak concentration was determined in portal circulation after intraduodenal dose of 10 mg/kg in monkey; assay type: ADME, organism-based; parameters: dose 10 mg/kg, route intraduodenal; settings: simiiformes, in vivo, read-out: Activity; procedure, shortened: as §3
[12] = Peak concentration was determined in systemic circulation after intraduodenal dose of 10 mg/kg in monkey; assay type: ADME, organism-based; parameters: dose 10 mg/kg, route intraduodenal; settings: simiiformes, in vivo, read-out: Activity; procedure, shortened: as §3
[13] = Partition coefficient in the octanol/water phase at pH 7.4; assay type: physicochemical; procedure, shortened: as §2
[14] = Integrated area under the plasma drug level-time curve was determined in systemic circulation after intraduodenal dose of 10 mg/kg in ferret, determined by renin inhibition assay; assay type: ADME, organism-based, Mustela putorius furo; parameters: dose 10 mg/kg, route intraduodenal
Procedure, shortened: (§4)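 Intraduodenal 10 mg/kg to anesthetized rats or ferrets. Compound dissolved in ethanol with 110 mol % HCl, then diluted in aqueous hydroxypropyl methylcellulose to 25% ethanol (10 mg/mL). Plasma sampled id rat 15, 30, 60, 120 min; id ferret 5, 15, 30, 60, 120, 180 min. Drug measured by renin inhibition assay or HPLC. AUC in ng h/mL. Bioavailability is relative to iv 1.0 mg/kg (rat) or 0.3 mg/kg (ferret).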

[15] = Integrated area under the plasma drug level-time curve was determined in systemic circulation after intraduodenal dose of 10 mg/kg in monkey determined by renin inhibition assay; assay type: ADME, organism-based; parameters: dose 10 mg/kg, route intraduodenal; settings: simiiformes; procedure, shortened: as §3
[16] = Integrated area under the plasma drug level-time curve was determined in systemic circulation after intraduodenal dose of 10 mg/kg in rat, determined by renin inhibition assay; assay type: ADME, organism-based; parameters: dose 10 mg/kg, route intraduodenal; procedure, shortened: as §4
[17] = Bioavailability was determined after intraduodenal dose of 10 mg/kg in monkey (compared to 0.3 mg/kg intravenous dose), determined by renin inhibition assay; assay type: ADME, organism-based; settings: simiiformes, in vivo, read-out: Bioavailabiility; procedure, shortened: as §3
[18] = Bioavailability was determined after intraduodenal dose of 10 mg/kg in rat, determined by renin inhibition assay; assay type: ADME, organism-based; settings: in vivo, read-out: Bioavailabiility; procedure, shortened: as §4
[19] = Peak concentration was determined in systemic circulation after intraduodenal dose of 10 mg/kg in ferret, determined by renin inhibition assay; assay type: ADME, organism-based, Mustela putorius furo; parameters: dose 10 mg/kg, route intraduodenal; settings: in vivo, read-out: Activity; procedure, shortened: as §4
[20] = Peak concentration was determined in systemic circulation after intraduodenal dose of 10 mg/kg in monkey, determined by renin inhibition assay; assay type: ADME, organism-based; parameters: dose 10 mg/kg, route intraduodenal; settings: simiiformes, in vivo, read-out: Activity; procedure, shortened: as §3
[21] = Peak concentration was determined in systemic circulation after intraduodenal dose of 10 mg/kg in rat, determined by renin inhibition assay; assay type: ADME, organism-based; parameters: dose 10 mg/kg, route intraduodenal; settings: in vivo, read-out: Activity; procedure, shortened: as §4
[22] = Bioavailability in the portal circulation after 30 minutes was determined after intraduodenal dose of 10 mg/kg in rat by renin inhibition assay; assay type: ADME, organism-based; settings: plasma (portal circulation), read-out: Plasma level; procedure, shortened: as §1
[23] = Solubility at pH 7.4; assay type: physicochemical; settings: buffer
[24] = Bioavailability in the portal circulation after 10 minutes was determined after intraduodenal dose of 10 mg/kg in rat by renin inhibition assay; assay type: ADME, organism-based; settings: plasma (portal circulation), read-out: Plasma level; procedure, shortened: as §1
[25] = Bioavailability in the systemic circulation after 10 minutes was determined after intraduodenal dose of 10 mg/kg in rat by renin inhibition assay; assay type: ADME, organism-based; settings: plasma (systemic circulation), read-out: Plasma level; procedure, shortened: as §1
[26] = Bioavailability in the systemic circulation after 30 minutes was determined after intraduodenal dose of 10 mg/kg in rat by renin inhibition assay; assay type: ADME, organism-based; settings: plasma (systemic circulation), read-out: Plasma level; procedure, shortened: as §1
[27] = target: T1, Renin; experiment: In vitro inhibitory concentration against human plasma renin at pH 7.4; assay type: cell-free
[28] = target: T2, Renin (Rattus norvegicus, UniProt P08424); experiment: In vitro inhibitory concentration against rat plasma renin at pH 7.4; assay type: cell-free
T2 sequence (P08424 whole entry): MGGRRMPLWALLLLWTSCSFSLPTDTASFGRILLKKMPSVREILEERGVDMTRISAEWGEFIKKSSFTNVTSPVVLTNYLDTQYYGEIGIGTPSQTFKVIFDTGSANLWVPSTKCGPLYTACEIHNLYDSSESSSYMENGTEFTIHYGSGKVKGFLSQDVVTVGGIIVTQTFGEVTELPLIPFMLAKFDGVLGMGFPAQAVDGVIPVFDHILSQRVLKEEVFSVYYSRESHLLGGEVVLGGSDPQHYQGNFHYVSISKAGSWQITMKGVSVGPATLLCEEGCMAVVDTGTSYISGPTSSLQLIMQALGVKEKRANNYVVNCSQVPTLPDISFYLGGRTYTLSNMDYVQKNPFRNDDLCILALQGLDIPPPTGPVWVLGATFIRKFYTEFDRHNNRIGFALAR

[29] = Bioavailability was determined after intraduodenal dose of 10 mg/kg in ferret, determined by renin inhibition assay; assay type: ADME, organism-based, Mustela putorius furo; settings: in vivo, read-out: Bioavailabiility; procedure, shortened: as §4
[30] = target: Renin (Canis lupus familiaris); experiment: In vitro inhibitory concentration against dog plasma renin at pH 7.4
[31] = In vitro inhibitory concentration against monkey plasma renin at pH 7.4

concentration at 10 min [1]: 580 ng/mL
concentration at 0.5 h [2]: 270 ng/mL
concentration at 10 min [3]: 93 ng/mL
concentration at 0.5 h [4]: 47 ng/mL
logD [5]: 2.83
IC50 [6]: 8.1 nM
Structure (SMILES): CC(C)C[C@H](O)[C@H](O)[C@H](CC1CCCCC1)NC(=O)[C@H](Cc1cscn1)NC(=O)[C@@H](CC(=O)N(C)CCCN(C)C)Cc1ccccc1

AUC [7]: 530 ng·h/mL
AUC [8]: 110 ng·h/mL
bioavailability [9]: 1.8%
Change [10]: 23%
Cmax [11]: 550 ng/mL
Cmax [12]: 72 ng/mL
logD [13]: 3.61
IC50 [6]: 4 nM
Structure (SMILES): CC(C)C[C@H](O)[C@H](O)[C@H](CC1CCCCC1)NC(=O)[C@H](Cc1cscn1)NC(=O)[C@H](Cc1ccccc1)CS(=O)(=O)C1CCN(C)CC1

AUC [7]: 3400 ng·h/mL
AUC [14]: 1100 ng·h/mL
AUC [15]: 260 ng·h/mL
AUC [16]: 1300 ng·h/mL
bioavailability [17]: 3.1%
bioavailability [18]: 27%
Change [10]: 28%
Cmax [11]: 1200 ng/mL
Cmax [19]: 510 ng/mL
Cmax [20]: 70 ng/mL
Cmax [21]: 980 ng/mL
concentration at 0.5 h [22]: 560 ng/mL
solubility [23]: 13 µg/mL (≈ 18.4 µM)
concentration at 10 min [24]: 550 ng/mL
concentration at 10 min [25]: 220 ng/mL
concentration at 0.5 h [26]: 230 ng/mL
logD [13]: 4.22
IC50 [27]: 2.6 nM
IC50 [28]: > 10000 nM
bioavailability [29]: 68%
IC50 [30]: 33 nM
IC50 [31]: 0.76 nM
Structure (SMILES): CC(C)C[C@H](O)[C@H](O)[C@H](CC1CCCCC1)NC(=O)[C@H](Cc1cscn1)NC(=O)[C@@H](CC(=O)N(C)CCc1ccccn1)Cc1ccccc1
